T cruzi HTS = blocks T. cruzi growth inside host cells; intracellular Trypanosoma cruzi in host cells, plate reader; activity score (inhibition), % at 5.01 µM; hit rate 4.9% among 22,000; AID 651903; in the data active = activity score above about 55%; inconclusive = no clear call, values can overlap the other calls;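 note: parasites and compound incubated about four days before reading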
INS-1E rescue = INS-1E beta cell protection from cytokine death | INS-1E cytokine-induced death, ATP luminescence, 48 h; normalised: neutral wells 0, positive control 100 | protection from cytokine-induced ATP loss, % at 10 µM | hit rate 0.1% among 20,000;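 active = mean replicate protection from cytokine-induced ATP loss at least 50% and at least 75% of replicates each reaching 50%; inconclusive = meets only one of the two criteria, mean or replicate share; inactive = fails both the mean and replicate share criteria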
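assay system = INS-1E rat insulinoma cells | amount = 8000 cells per well | medium = phenol-red-free RPMI with 5% fetal bovine serum | doses = one compound concentration, pin transfer | timing = 48 h cytokine plus compound treatment, 10 min reagent incubation | also added = IL-1β, TNF-α and IFN-γ cytokine mix | signal = CellTiter-Glo luminescence measuring cellular ATP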
A1 apoptosis 2 = compounds inhibiting A1, read as caspase activation; MEF A1-2A-BIM cells, caspase-Glo luminescence, 3 h; percent of clofoctol response, DMSO zero; caspase activation, % (no concentration beside the values); 24,000 tested, under 10 active; in the data active = caspase activation above about 5.9%; inconclusive = no clear call, values can overlap the other calls; inactive = below about 2.2%
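system = A1-2A-BIM-expressing MEF cells | quantity = 2500 MEF cells/well | dosing = 50 nL compound per well, pinned | schedule = overnight cell settling, then 3 h compound exposure, 37 °C | signal = luminescence from DEVD-luciferin Caspase-Glo reagent, 1:1 in 50 mM HEPES, 1 h RT | read-out = Caspase-3/7 activation, seen as rise in luminescence signal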
Hits are given with their value; n = inactive; u = inconclusive; x = no result given. The sample as a whole holds a higher share of hits than the screen did.

SMILES	T cruzi HTS	INS-1E rescue	A1 apoptosis 2
C[C@H]1CN([C@@H](C)CO)C(=O)c2cccc(NC(=O)Nc3ccc(C(F)(F)F)cc3)c2O[C@H]1CN(C)C(=O)Nc1ccc(C(F)(F)F)cc1	n	n	x
Cc1ccsc1/C=N/NC(=O)CCCCCCC(=O)NO	x	x	n
C[C@@H]1CN([C@@H](C)CO)C(=O)Cc2cc(NC(=O)Nc3cccc4ccccc34)ccc2O[C@@H]1CN(C)Cc1ccc(Oc2ccccc2)cc1	68	n	x
C[C@H](CO)N1C[C@H](C)[C@H](CN(C)C(=O)Nc2ccc(C(F)(F)F)cc2)Oc2c(NC(=O)Nc3ccc(C(F)(F)F)cc3)cccc2C1=O	78	n	x
C[C@@H]1CN([C@H](C)CO)C(=O)c2cccc(NC(=O)Nc3ccccc3)c2O[C@H]1CN(C)C(=O)Nc1ccc(C(F)(F)F)cc1	n	n	n
O=C(NO)c1ccc(C(=O)N/N=C/c2ccc(I)cc2)cc1	n	n	n
C[C@H](CO)N1C[C@H](C)[C@H](CN(C)S(=O)(=O)c2cccc(F)c2)Oc2ncc(-c3cc4ccccc4o3)cc2C1=O	64	n	n
CC(C)NC(=O)Nc1cccc2c1O[C@@H](CN(C)Cc1ccc(C(=O)Nc3ccccc3N)cc1)[C@@H](C)CN([C@@H](C)CO)C2=O	n	n	n
C[C@@H]1CN([C@H](C)CO)C(=O)c2cc(NC(=O)Nc3ccc4c(c3)OCO4)ccc2O[C@H]1CN(C)Cc1ccc(Oc2ccccc2)cc1	n	x	x
O=C(O)CCCCCCC(=O)N/N=C/c1ccco1	n	n	n
C[C@H]1CN([C@@H](C)CO)C(=O)c2cccc(NC(=O)c3ccc(-c4nccs4)cc3)c2O[C@H]1CN(C)Cc1ccc(Oc2ccccc2)cc1	n	n	n
C[C@@H]1CN([C@@H](C)CO)C(=O)c2cccc(NS(=O)(=O)c3ccc(Cl)cc3)c2O[C@@H]1CN(C)C(=O)Nc1ccc(C(F)(F)F)cc1	83	n	n
C[C@H]1CN([C@@H](C)CO)C(=O)Cc2cc(NC(=O)Nc3ccc(F)cc3)ccc2O[C@H]1CN(C)Cc1ccc(C(F)(F)F)cc1	n	n	x
C[C@@H]1CCCCO[C@H](CN(C)Cc2ccc(C(F)(F)F)cc2)[C@H](C)CN([C@H](C)CO)C(=O)c2cc(NS(=O)(=O)c3ccc(Cl)cc3)ccc2O1	x	x	n
C[C@@H]1CCCCO[C@H](CN(C)Cc2ccc3c(c2)OCO3)[C@@H](C)CN([C@@H](C)CO)C(=O)c2cc(NC(=O)CCC(F)(F)F)ccc2O1	x	x	n
C[C@H]1CN([C@@H](C)CO)C(=O)c2cccc(NC(=O)c3nc4ccccc4s3)c2O[C@@H]1CN(C)S(=O)(=O)c1ccc(Cl)cc1	78	n	n
C[C@@H]1CN([C@H](C)CO)C(=O)c2cccc(NC(=O)Nc3ccc(C(F)(F)F)cc3)c2O[C@H]1CN(C)C(=O)Nc1ccc2c(c1)OCO2	66	n	n
C[C@@H]1CN([C@H](C)CO)C(=O)Cc2cc(N(C)C)ccc2O[C@H]1CN(C)Cc1ccc2c(c1)OCO2	68.7	n	n
C[C@H]1CN([C@@H](C)CO)C(=O)c2cccc(NC(=O)c3ccc(-c4nccs4)cc3)c2O[C@H]1CN(C)Cc1ccc(C(=O)Nc2ccccc2N)cc1	71	n	n
C[C@@H]1CN([C@@H](C)CO)C(=O)c2cccc(NC(=O)c3nc4ccccc4s3)c2O[C@H]1CN(C)C(=O)Nc1ccc(F)cc1	n	n	n
COCCOC(=O)N1C(=O)[C@@]2(c3cc(C#CC4=CCCCC4)ccc31)[C@H](C(=O)N1CCN(c3ncccn3)CC1)[C@H]1C(=O)O[C@H](c3ccccc3)[C@H](c3ccccc3)N1[C@@H]2c1ccccc1OCCO	x	x	n
CC(C)(C)OC(=O)NC1(/C=N/NC(=O)CCCCC(=O)NO)CCCC1	n	n	n
Cc1cccc(CN(C)C[C@@H]2Oc3ncc(-c4ccccc4)cc3C(=O)N([C@H](C)CO)C[C@@H]2C)c1	n	x	n
C[C@H](CO)N1C[C@H](C)[C@@H](CN(C)Cc2ccc(-c3ccccc3)cc2)Oc2c(NC(=O)c3ccncc3)cccc2C1=O	57	n	x
COCCOC(=O)N1C(=O)[C@@]2(c3cc(C#Cc4ccc(OC)cc4)ccc31)[C@H](c1ccc(OCCO)cc1)N1[C@H](c3ccccc3)[C@H](c3ccccc3)OC(=O)[C@H]1[C@@H]2C(=O)NC[C@H](O)c1ccccc1	x	x	n
SMILES	T cruzi HTS	INS-1E rescue	A1 apoptosis 2
C[C@H](CO)N1C[C@H](C)[C@H](CN(C)Cc2ccc(C(=O)Nc3ccccc3N)cc2)Oc2ccc(NS(=O)(=O)c3ccc(F)cc3)cc2C1=O	63	n	n
O=C(N/N=C/c1cc2ccccc2n1S(=O)(=O)c1ccccc1)c1ccccc1O	n	n	n
C[C@@H]1CN([C@H](C)CO)C(=O)c2cccc(NC(=O)NC3CCCCC3)c2O[C@@H]1CN(C)Cc1ccc(C(=O)Nc2ccccc2N)cc1	66.5	n	n
COC(=O)CCCCCCC(=O)N/N=C/c1cc(Cl)cc(Cl)c1O	n	n	x
Cc1noc(C)c1S(=O)(=O)Nc1ccc2c(c1)CC(=O)N([C@@H](C)CO)C[C@H](C)[C@H](CN(C)Cc1ccc(-c3ccccc3)cc1)O2	n	n	n
C[C@@H]1CN([C@H](C)CO)C(=O)Cc2cc(NS(=O)(=O)c3ccccc3)ccc2O[C@@H]1CN(C)Cc1ccc(Oc2ccccc2)cc1	71	n	n
C[C@@H]1CN([C@H](C)CO)C(=O)Cc2cc(NC(=O)Nc3ccc(C(F)(F)F)cc3)ccc2O[C@H]1CN(C)Cc1ccc(Oc2ccccc2)cc1	61.6	n	n
C[C@H](CO)N1C[C@H](C)[C@@H](CN(C)Cc2ccccc2)Oc2c(NC(=O)c3ccc(-c4nccs4)cc3)cccc2C1=O	n	n	x
COC(=O)CCCCCCC(=O)N/N=C/c1ccc2c(c1)CCO2	n	n	x
COc1ccc([Si](C)(C)[C@@H]2[C@@H](CCn3cc(CCO)nn3)O[C@]3(C(=O)N(c4ccccc4)c4ccccc43)[C@H]2C)cc1	x	x	12
C[C@@H]1CN([C@@H](C)CO)C(=O)c2cccc(NC(=O)c3ccncc3)c2O[C@H]1CN(C)Cc1ccc(C(=O)O)cc1	n	n	n
O=C(NO)c1ccc(C(=O)N/N=C/c2ccc(-n3ccnc3)cc2)cc1	n	n	n
O=C(/C=C/c1ccc(OCCCCc2ccccc2)cc1)NO	x	x	n
C[C@H]1CN([C@@H](C)CO)C(=O)Cc2cc(NC(=O)Nc3ccc(C(F)(F)F)cc3)ccc2O[C@H]1CN(C)Cc1ccc(Cl)c(Cl)c1	78.0	n	n
Cc1noc(C)c1S(=O)(=O)Nc1ccc2c(c1)C(=O)N([C@H](C)CO)C[C@@H](C)[C@@H](CN(C)Cc1ccc(C(=O)Nc3ccccc3N)cc1)O2	64.7	n	n
C[C@@H]1CN([C@H](C)CO)C(=O)c2cccc(NC(=O)Nc3ccc(C(F)(F)F)cc3)c2O[C@H]1CN(C)C(=O)Nc1ccc(C(F)(F)F)cc1	75	n	n
C[C@@H]1CCCCO[C@@H](CN(C)C(=O)c2ccccc2)[C@@H](C)CN([C@H](C)CO)C(=O)c2cc(NC(=O)Nc3ccc(C(F)(F)F)cc3)ccc2O1	68	n	n
C[C@@H]1CN([C@@H](C)CO)C(=O)c2cccc(NC(=O)NC3CCCCC3)c2O[C@H]1CN(C)C(=O)Nc1ccccc1	n	n	n
Cc1cc(C(=O)Nc2cccc3c2O[C@@H](CN(C)CC2CC2)[C@H](C)CN([C@H](C)CO)C3=O)n(C)n1	n	n	n
C[C@H](CO)N1C[C@H](C)[C@@H](CN(C)Cc2ccncc2)Oc2c(NC(=O)c3nc4ccccc4s3)cccc2C1=O	n	n	n
O=C(CCCCC(=O)N/N=C/C1=CCCCC1)NO	n	n	x
NC(=O)COc1ccccc1/C=N/NC(=O)c1ccccn1	n	n	n

Screening data deposited in PubChem BioAssay by Broad Institute.
